A selection: hits, their analogues and other compounds. The true share with any hit is near 3.9%.
TAAR1 agonist: human TAAR1 agonists, primary screen, Fluo-8 calcium fluorescence, CHO RD-HGA16 cells; Trace amine-associated receptor 1 (Homo sapiens), Q96RJ0; vehicle wells 0%, saturating PEA agonist 100%; activation, % at 3 µM; 360,000 compounds, 0.99% hits;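 active = activation above the mean activation of all test compounds in the run plus 3 SD, cut at about 38% in these data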
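Repeats: no replicates (n 1) | Material: CHO-derived RD-HGA16 cells with stable Gα16 and human TAAR1 | Technique: Kinetic Fluo-8 calcium fluorescence | Schedule: 17-24 h seeding, 75 min 37 °C dye, 30 min RT | Evaluation: % activation from peak over basal fluorescence ratio, DMSO-to-PEA scaled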
OX1R antag-1: antagonists of human orexin 1 receptor (OX1R). inhibition, % at 6.6 µM. AID 485270, 2010. OX1R-expressing cells, FRET antagonist read-out. Orexin/Hypocretin receptor type 1 (Homo sapiens), O43613. 330,000 compounds, 1.8% hits; in the data active = inhibition mostly above about 38%, no sharp cut-off; inactive = mostly below about 40%;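 also: 0% = agonist challenge alone and 100% = reference antagonist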
Target sequence (O43613 whole entry, looked up): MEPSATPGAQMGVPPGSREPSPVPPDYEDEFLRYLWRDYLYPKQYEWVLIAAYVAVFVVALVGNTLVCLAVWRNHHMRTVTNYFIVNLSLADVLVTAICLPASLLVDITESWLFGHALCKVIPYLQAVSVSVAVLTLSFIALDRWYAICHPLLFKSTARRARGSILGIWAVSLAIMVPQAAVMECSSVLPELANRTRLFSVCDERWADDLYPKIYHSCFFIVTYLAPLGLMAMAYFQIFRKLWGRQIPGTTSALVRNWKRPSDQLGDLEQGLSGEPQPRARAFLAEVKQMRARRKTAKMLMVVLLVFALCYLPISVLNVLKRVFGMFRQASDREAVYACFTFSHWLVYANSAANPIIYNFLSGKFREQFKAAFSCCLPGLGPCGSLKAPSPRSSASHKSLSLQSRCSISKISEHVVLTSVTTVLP
OX1R antag-2: OX1R (HCRTR1) antagonists, primary screen, fluorescence, CHO/OX1R cells, Fluo-8 calcium, orexin A; Orexin/Hypocretin receptor type 1 (Homo sapiens), O43613; Fluo-8 calcium fluorescence; inhibition, % at 5 µM; 330,000 compounds, 0.43% hits; AID 434989, 2010;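 active = inhibition above its plate's threshold, mean inhibition of all tested compounds on the plate plus 3 SD, cut at about 37% in these data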;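 also: 0% = orexin A challenge wells and 100% = SB-334867-A antagonist wells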
TAAR1 antag: human TAAR1 antagonists, primary screen, Fluo-8 calcium fluorescence, CHO RD-HGA16 cells. 360,000 compounds, 1.5% hits. Trace amine-associated receptor 1 (Homo sapiens), Q96RJ0. inhibition, % at 3 µM. AID 624466, 2012. antagonist;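 active = inhibition above a per-plate cutoff, the mean inhibition of test compounds on that plate plus 3 SD, cut at about 49% in these data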;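 also: 0% = DMSO plus EC80 beta-PEA response and 100% = DMSO alone without agonist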
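Material: CHO RD-HGA16 cells bearing hTAAR1; compound dosing: one-point dosing, 3 µM nominal final; schedule: dye loading 75 min at 37 °C, then 30 min room temperature; measured by: calcium fluorescence with Fluo-8; control set: vehicle and agonist controls; replication: n of 1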
CHO parental Ca: ATP-evoked calcium signal inhibitors, parental CHO, primary screen, counter-screen for OX1R antagonist project, cell-based, fluorescence, Fluo-8 calcium dye | parental CHO-K1, ATP-induced calcium, Fluo-8 fluorescence | inhibition, % at 5.6 µM | 330,000 compounds, 0.63% hits;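 active = inhibition above that plate's mean sample inhibition plus 3 SD, cut at about 26% in these data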;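 also: 0% = ATP-challenged DMSO wells and 100% = DMSO wells without ATP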
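Measured by: calcium-sensitive Fluo-8 fluorescence / Test system: CHO parental line / Controls: ATP-challenged DMSO wells low, unchallenged DMSO wells high / Measure: % inhibition / Compound: single nominal dose of 5.6 µM per compound / Replicates: single well per compound, no replicates / Reagent: ATP as calcium-mobilizing challenge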
* marks the source's active call; other numbers are inactive results; . = no result shown.

SMILES	TAAR1 agonist	OX1R antag-1	OX1R antag-2	TAAR1 antag	CHO parental Ca
COc1ccc(S(=O)(=O)N(C(=O)c2ccco2)c2cc3sc(=O)oc3c3ccccc23)cc1	3.2	2.4	59.5*	17.0	66.0*
COc1ccc(O)c(-c2c(-c3ccc(Cl)cc3)n[nH]c2C)c1	2.5	36.0	-24.2	5.6	-14.9
CCCCC(=O)NC(N1CCCCC1)C(Cl)(Cl)Cl (centres undefined)	10.0	16.9	-0.5	-2.2	-7.8
COc1ccc(CCC(=O)OCC(=O)Nc2sccc2C(N)=O)cc1	10.6	11.3	54.6*	28.3	33.0*
CNC(=O)C[C@H]1C(=O)N(c2ccccc2)C[C@@H]1C	0.4	.	.	-1.9	.
C/C(=N/OC(=O)c1ccc(C)cc1)c1ccc(N2C(=O)C3CCCCC3C2=O)cc1 (centres undefined)	16.9	20.3	-28.5	66.0*	-9.3
CC(=O)C1=C(C)N(Cc2ccc(F)cc2)C(=S)NC1c1ccc(Br)cc1 (centres undefined)	2.3	.	.	2.7	.
COc1ccc(CN2CCc3ccc(NC(=O)CCc4ccccc4OC)cc3C2)c(O)c1	6.3	12.8	-24.1	59.1*	-9.4
C=CCn1c(SCC(=O)Nc2c(C)cccc2C)nnc1-c1cnccn1	2.7	10.1	-13.8	12.6	-1.0
O=C1c2cccc3cc([N+](=O)[O-])cc(c23)C(=O)N1CCN1CCCC1	-0.8	.	.	5.7	.
CCc1ccc(-n2c(=S)sc3c(=O)[nH]c(SCC(=O)NC4CCCCC4)nc32)cc1	7.6	.	.	-25.7	.
Cc1cc(N2CCN(S(=O)(=O)c3ccc(Cl)cc3)CC2)c2ccccc2n1	21.4	30.5	23.9	31.4	57.9*
CS(=O)(=O)N1CCN(C(=O)c2cc(-c3cccnc3)nc3ccc(Cl)cc23)CC1	13.7	22.5	-25.2	33.5	-16.4
CCC(C)Sc1cc(-c2nc3ccc(C)cn3c2NCc2ccccc2)ccc1OC (centres undefined)	3.5	54.3	72.6*	72.2*	97.0*
CN1c2ccccc2C(C)(C)C12C=Cc1cc(O)ccc1O2 (centres undefined)	-0.2	28.6	21.7	16.6	56.1*
COC(=O)C1=C(C)N(C)C(=NCc2cccc(C(F)(F)F)c2)NC1c1ccccc1 (centres undefined)	8.4	.	.	-3.2	.
O=C(CSc1cn(CCNC(=O)c2ccccc2)c2ccccc12)NCc1ccco1	2.3	41.5*	-10.9	6.6	-13.8
CN(CC(=O)Nc1ccc(F)c(F)c1)S(=O)(=O)c1cccc2nsnc12	3.9	62.6*	-14.2	3.2	-6.4
COc1ccc(NC(=O)c2c(C(F)(F)F)nn(C)c2SCc2ccccc2Cl)cc1	7.6	5.6	-19.7	24.2	45.6*
COc1cc(/C=N/NC(=O)c2ccc3nc[nH]c3c2)cc(OC)c1OC	.	11.8	-4.8	.	-12.7
CC1=C(Nc2ccc(C(=O)O)cc2)C(=O)c2ccccc2C1=O	-1.4	44.1*	-14.1	-6.1	-2.2
CC(C)[C@@H](C)/C=C/[C@@H](C)[C@H]1CC[C@@H]2[C@]1(C)CCC1[C@]23C=C[C@]2(C[C@@H](O)CC[C@]12C)N(c1ccc(F)cn1)O3 (some centres undefined)	-0.4	.	.	-10.8	.
COc1ccc(-n2c(C)cc(C(=O)COC(=O)Cn3cnc4ccccc43)c2C)cc1	4.9	32.3	17.6	26.8	33.7*
c1ccc(-c2nc3nonc3nc2-c2ccccc2)cc1	-1.4	39.8*	-29.2	-1.6	-4.6
COc1ccc(C(=O)CCC(=O)NCCc2ccccc2F)cc1	38.7*	-4.4	7.8	71.3*	-10.2
SMILES	TAAR1 agonist	OX1R antag-1	OX1R antag-2	TAAR1 antag	CHO parental Ca
COc1ccccc1OC(=O)Cc1cccc2ccccc12	.	12.7	-16.8	.	-18.3
Cc1csc2ncnc(N3CCN(S(=O)(=O)c4cccc(C(F)(F)F)c4)CC3)c12	2.8	56.4*	20.4	34.7	58.7*
Cc1csc(NC(=O)c2ccc3ccccc3n2)n1	-1.4	17.8	-27.7	3.5	-14.2
COCCCN1C(=O)C(CC(=O)NCCN2CCOCC2)CC(C(=O)N2CCOCC2)=C1C (centres undefined)	0.2	.	.	-11.4	.
CC(Cc1ccc(O)c(O)c1)C(C)Cc1ccc(O)c(O)c1 (centres undefined)	.	3.9	32.0	.	34.4*
COc1ccccc1C(=O)Nc1nnc(-c2ccc3c(c2)CCCC3)o1	-1.2	67.9*	-18.0	-10.8	-4.2
COc1ccc(S(=O)(=O)Nc2ccccc2)cc1	3.3	14.0	-17.0	7.4	-33.1
COC(=O)C1=C(C)NC(=O)NC1c1ccc([N+](=O)[O-])o1 (centres undefined)	2.9	76.6*	-15.7	10.4	-12.7
CCCCN1C[C@H](c2ccccc2)[C@@H](CC(=O)NC)C1=O	1.0	.	.	-10.6	.
O=C(O)CCC(=O)c1ccc2c(c1)OCCO2	-0.6	4.1	-8.0	4.1	-1.9
CC(C)C[C@H]1CN(CCCC[C@H]2CNC(=O)C(=O)N2CCc2ccccc2)C(=O)C(=O)N1CCC1CCCCC1	6.1	.	.	-6.5	.
Cc1ccc(N2CCN(C(=O)C3CCCN(c4ncnc5c4nc4n5CCCCC4)C3)CC2)c(C)c1 (centres undefined)	7.1	11.1	-15.0	-8.0	-31.9
Cc1ccc(C(=O)Oc2cc(N)n(S(=O)(=O)c3ccc(C)cc3)n2)cc1	7.0	19.8	-18.2	-19.4	-11.3
Cc1ccc(Sc2cnn(-c3ccccc3)c(=O)c2Cl)cc1	0.2	25.7	-18.9	11.1	37.5*
COCCOC(=O)c1c(C)n(C)c2ccc(OC(=O)N3CCOCC3)cc12	2.1	4.6	-13.2	1.3	-6.9
COCc1cc(N2CCN(C(=O)OC(C)(C)C)C[C@@H]2C)ccc1N1CC[C@@H](O)C1	1.7	.	.	-2.5	.
Cc1cc(C(=O)OCC(=O)NC(=O)c2cccn2C)c2ccccc2n1	1.9	25.1	-12.7	-2.4	44.8*
O=c1c2ccccc2oc2ccccc12	-0.5	.	.	-10.9	.
O=C(N/N=C/c1ccc([N+](=O)[O-])s1)C(O)c1ccccc1 (centres undefined)	0.3	56.1*	-4.7	9.6	-6.2
O=C(Nc1ncc([N+](=O)[O-])s1)c1ccc2c(c1)OCO2	6.2	59.7	-1.5	15.5	29.0*
CCN1/C(=C/C=C/c2oc3ccc(-c4ccccc4)cc3[n+]2CC)Oc2ccc(-c3ccccc3)cc21	530.6*	33.9	105.0*	104.8*	101.0*
O=C(/C=C(\Nc1cc(Cl)c(Cl)c(Cl)c1)c1ccccc1)c1ccccc1	0.3	.	.	-16.9	.
